Data: ChEMBL document CHEMBL5724801, “EUbOPEN Chemogenomics Library - Multiplex” (2024)
Values joined by “and” are separate entries in the source; they are usually repeats but may differ in a detail not shown here. Equal values may be shown once.

Experiments:
Format in all cases: toxicity, cell-based
[1] = test system: Fibroblast; assay: Multiplex assay against human fibroblast
How it was run: (§1)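 Phenotypes for tubulin, mitochondrial mass and membrane permeability are expressed as per cents of healthy-nucleus cells. Cells were stained live at seeding with Hoechst33342, BioTracker Green Microtubule Cytoskeleton Dye, MitoTracker Red and Annexin V Alexa Fluor 680, then imaged after compound addition on a CQ1 microscope at 37°C and 5% CO2. Machine-learning gating in CellPathfinder separated Hoechst high-intensity objects from normal cells, divided normal cells by nuclear state (healthy, pyknosed, fragmented) and divided pyknosed cells into mitotic or apoptotic.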

[2] = test system: HEK-293T; assay: Multiplex assay against HEK293T; conditions: human; how it was run: as §1
[3] = test system: U2OS; assay: Multiplex assay against U2OS; conditions: human; how it was run: as §1
[4] = 12 h, 1 µM, compound concentration 1 uM
[5] = 12 h, 10 µM, compound concentration 10 uM
[6] = 24 h, 1 µM, compound concentration 1 uM
[7] = 24 h, 10 µM, compound concentration 10 uM
[8] = 48 h, 1 µM, compound concentration 1 uM
[9] = 48 h, 10 µM, compound concentration 10 uM

COc1cc(C(=O)N(CCCc2ccccc2)Cc2ccc(CC(=O)O)cc2)cc(OC)c1C
Population Apoptotic (%) [1, 4]: 63% and 42%
Population Fragmented Nuclei (%) [1, 4]: 14% and 37%
Population Healthy Nuclei (%) [1, 4]: 73% and 45%
Population Hoechst High Intensity Objects (%) [1, 4]: 2% and 4%
Population Membrane Permeable-Phenotype (%) [1, 4]: 0% and 11%
Population Mitochondria Different-Phenotype (%) [1, 4]: 0% and 5%
Population Mitotic Cells (%) [1, 4]: 36% and 57%
Population Normal (%) [1, 4]: 97% and 95%
Population Pyknosed Nuclei (%) [1, 4]: 12% and 16%
Population Tubulin-Different-Phenotype (%) [1, 4]: 15% and 36%
Total Cell Count [1, 4]: 160 and 176
Population Apoptotic (%) [1, 5]: 41% and 45%
Population Fragmented Nuclei (%) [1, 5]: 16% and 25%
Population Healthy Nuclei (%) [1, 5]: 70% and 61%
Population Hoechst High Intensity Objects (%) [1, 5]: 2% and 4%
Population Membrane Permeable-Phenotype (%) [1, 5]: 0% and 7%
Population Mitochondria Different-Phenotype (%) [1, 5]: 5% and 4%
Population Mitotic Cells (%) [1, 5]: 58% and 54%
Population Normal (%) [1, 5]: 97% and 95%
Population Pyknosed Nuclei (%) [1, 5]: 12% and 13%
Population Tubulin-Different-Phenotype (%) [1, 5]: 28% and 47%
Total Cell Count [1, 5]: 197 and 181
Population Apoptotic (%) [1, 6]: 68% and 52%
Population Healthy Nuclei (%) [1, 6]: 77% and 41%
Population Hoechst High Intensity Objects (%) [1, 6]: 1% and 4%
Population Membrane Permeable-Phenotype (%) [1, 6]: 0% and 1%
Population Mitochondria Different-Phenotype (%) [1, 6]: 0% and 6%
Population Mitotic Cells (%) [1, 6]: 31% and 48%
Population Normal (%) [1, 6]: 98% and 95%
Population Pyknosed Nuclei (%) [1, 6]: 10% and 13%
Population Tubulin-Different-Phenotype (%) [1, 6]: 13% and 28%
Total Cell Count [1, 6]: 156 and 189
Population Apoptotic (%) [1, 7]: 55% and 40%
Population Fragmented Nuclei (%) [1, 7]: 12% and 25%
Population Healthy Nuclei (%) [1, 7]: 76% and 61%
Population Hoechst High Intensity Objects (%) [1, 7]: 1% and 4%
Population Membrane Permeable-Phenotype (%) [1, 7]: 1% and 5%
Population Mitochondria Different-Phenotype (%) [1, 7]: 6% and 0%
Population Mitotic Cells (%) [1, 7]: 45% and 59%
Population Normal (%) [1, 7]: 98% and 96%
Population Pyknosed Nuclei (%) [1, 7]: 10% and 13%
Population Tubulin-Different-Phenotype (%) [1, 7]: 25% and 41%
Total Cell Count [1, 7]: 192 and 175
Population Apoptotic (%) [1, 8]: 90% and 52%
Population Fragmented Nuclei (%) [1, 8]: 21% and 50%
Population Healthy Nuclei (%) [1, 8]: 72% and 41%
Population Hoechst High Intensity Objects (%) [1, 8]: 1% and 2%
Population Membrane Permeable-Phenotype (%) [1, 8]: 0% and 3%
Population Mitochondria Different-Phenotype (%) [1, 8]: 0% and 9%
Population Normal (%) [1, 8]: 98% and 97%
Population Pyknosed Nuclei (%) [1, 8]: 6% and 8%
Population Tubulin-Different-Phenotype (%) [1, 8]: 17% and 40%
Total Cell Count [1, 8]: 168 and 211
Population Apoptotic (%) [1, 9]: 77% and 58%
Population Fragmented Nuclei (%) [1, 9]: 25% and 38%
Population Healthy Nuclei (%) [1, 9]: 65% and 54%
Population Hoechst High Intensity Objects (%) [1, 9]: 2% and 5%
Population Membrane Permeable-Phenotype (%) [1, 9]: 1% and 5%
Population Mitochondria Different-Phenotype (%) [1, 9]: 5% and 3%
Population Mitotic Cells (%) [1, 9]: 22% and 41%
Population Normal (%) [1, 9]: 97% and 94%
Population Pyknosed Nuclei (%) [1, 9]: 9% and 6%
Population Tubulin-Different-Phenotype (%) [1, 9]: 32% and 46%
Total Cell Count [1, 9]: 195 and 187
Population Apoptotic (%) [2, 4]: 45% and 44%
Population Fragmented Nuclei (%) [2, 4]: 7% and 6%
Population Healthy Nuclei (%) [2, 4]: 82% and 84%
Population Hoechst High Intensity Objects (%) [2, 4]: 5% and 4%
Population Membrane Permeable-Phenotype (%) [2, 4]: 0%
Population Mitochondria Different-Phenotype (%) [2, 4]: 47% and 50%
Population Mitotic Cells (%) [2, 4]: 55%
Population Normal (%) [2, 4]: 94% and 95%
Population Pyknosed Nuclei (%) [2, 4]: 10% and 9%
Population Tubulin-Different-Phenotype (%) [2, 4]: 31% and 19%
Total Cell Count [2, 4]: 395 and 410
Population Apoptotic (%) [2, 5]: 30% and 47%
Population Fragmented Nuclei (%) [2, 5]: 6% and 4%
Population Healthy Nuclei (%) [2, 5]: 77% and 82%
Population Hoechst High Intensity Objects (%) [2, 5]: 8% and 6%
Population Membrane Permeable-Phenotype (%) [2, 5]: 1% and 0%
Population Mitochondria Different-Phenotype (%) [2, 5]: 46% and 67%
Population Mitotic Cells (%) [2, 5]: 70% and 52%
Population Normal (%) [2, 5]: 91% and 93%
Population Pyknosed Nuclei (%) [2, 5]: 15% and 13%
Population Tubulin-Different-Phenotype (%) [2, 5]: 52% and 44%
Total Cell Count [2, 5]: 431 and 438
Population Apoptotic (%) [2, 6]: 32% and 48%
Population Fragmented Nuclei (%) [2, 6]: 7%
Population Healthy Nuclei (%) [2, 6]: 78% and 82%
Population Hoechst High Intensity Objects (%) [2, 6]: 5% and 3%
Population Membrane Permeable-Phenotype (%) [2, 6]: 0%
Population Mitochondria Different-Phenotype (%) [2, 6]: 27% and 26%
Population Mitotic Cells (%) [2, 6]: 67% and 51%
Population Normal (%) [2, 6]: 94% and 96%
Population Pyknosed Nuclei (%) [2, 6]: 14% and 9%
Population Tubulin-Different-Phenotype (%) [2, 6]: 15% and 10%
Total Cell Count [2, 6]: 483 and 507
Population Apoptotic (%) [2, 7]: 34% and 42%
Population Fragmented Nuclei (%) [2, 7]: 7%
Population Healthy Nuclei (%) [2, 7]: 80% and 79%
Population Hoechst High Intensity Objects (%) [2, 7]: 7% and 6%
Population Membrane Permeable-Phenotype (%) [2, 7]: 0%
Population Mitochondria Different-Phenotype (%) [2, 7]: 39% and 50%
Population Mitotic Cells (%) [2, 7]: 65% and 57%
Population Normal (%) [2, 7]: 92% and 93%
Population Pyknosed Nuclei (%) [2, 7]: 12%
Population Tubulin-Different-Phenotype (%) [2, 7]: 43% and 38%
Total Cell Count [2, 7]: 549 and 526
Population Apoptotic (%) [2, 8]: 30% and 26%
Population Fragmented Nuclei (%) [2, 8]: 12% and 9%
Population Healthy Nuclei (%) [2, 8]: 77% and 83%
Population Hoechst High Intensity Objects (%) [2, 8]: 1% and 3%
Population Membrane Permeable-Phenotype (%) [2, 8]: 1%
Population Mitochondria Different-Phenotype (%) [2, 8]: 16% and 17%
Population Mitotic Cells (%) [2, 8]: 69% and 73%
Population Normal (%) [2, 8]: 98% and 96%
Population Pyknosed Nuclei (%) [2, 8]: 9% and 7%
Population Tubulin-Different-Phenotype (%) [2, 8]: 11% and 9%
Total Cell Count [2, 8]: 812 and 753
Population Apoptotic (%) [2, 9]: 32% and 33%
Population Fragmented Nuclei (%) [2, 9]: 12% and 15%
Population Healthy Nuclei (%) [2, 9]: 76% and 75%
Population Hoechst High Intensity Objects (%) [2, 9]: 4% and 8%
Population Membrane Permeable-Phenotype (%) [2, 9]: 1%
Population Mitochondria Different-Phenotype (%) [2, 9]: 29% and 37%
Population Mitotic Cells (%) [2, 9]: 67% and 66%
Population Normal (%) [2, 9]: 95% and 91%
Population Pyknosed Nuclei (%) [2, 9]: 11% and 9%
Population Tubulin-Different-Phenotype (%) [2, 9]: 29% and 34%
Total Cell Count [2, 9]: 729 and 632
Population Apoptotic (%) [3, 4]: 95% and 70%
Population Fragmented Nuclei (%) [3, 4]: 29% and 23%
Population Healthy Nuclei (%) [3, 4]: 60% and 65%
Population Hoechst High Intensity Objects (%) [3, 4]: 4%
Population Membrane Permeable-Phenotype (%) [3, 4]: 7% and 8%
Population Mitochondria Different-Phenotype (%) [3, 4]: 4% and 1%
Population Normal (%) [3, 4]: 95%
Population Pyknosed Nuclei (%) [3, 4]: 10% and 11%
Population Tubulin-Different-Phenotype (%) [3, 4]: 4% and 1%
Total Cell Count [3, 4]: 228 and 93
Population Apoptotic (%) [3, 5]: 82% and 100%
Population Fragmented Nuclei (%) [3, 5]: 22% and 15%
Population Healthy Nuclei (%) [3, 5]: 71% and 79%
Population Hoechst High Intensity Objects (%) [3, 5]: 0% and 1%
Population Membrane Permeable-Phenotype (%) [3, 5]: 5% and 2%
Population Mitochondria Different-Phenotype (%) [3, 5]: 0% and 3%
Population Mitotic Cells (%) [3, 5]: 17% and 0%
Population Normal (%) [3, 5]: 99% and 98%
Population Pyknosed Nuclei (%) [3, 5]: 6% and 4%
Population Tubulin-Different-Phenotype (%) [3, 5]: 2% and 4%
Total Cell Count [3, 5]: 262 and 171
Population Apoptotic (%) [3, 6]: 84% and 73%
Population Fragmented Nuclei (%) [3, 6]: 29% and 22%
Population Healthy Nuclei (%) [3, 6]: 61% and 64%
Population Hoechst High Intensity Objects (%) [3, 6]: 2% and 4%
Population Membrane Permeable-Phenotype (%) [3, 6]: 7% and 2%
Population Mitochondria Different-Phenotype (%) [3, 6]: 6% and 2%
Population Mitotic Cells (%) [3, 6]: 15% and 26%
Population Normal (%) [3, 6]: 97% and 95%
Population Pyknosed Nuclei (%) [3, 6]: 9% and 13%
Population Tubulin-Different-Phenotype (%) [3, 6]: 4% and 0%
Total Cell Count [3, 6]: 288 and 120
Population Apoptotic (%) [3, 7]: 94% and 84%
Population Fragmented Nuclei (%) [3, 7]: 18% and 12%
Population Healthy Nuclei (%) [3, 7]: 76% and 80%
Population Hoechst High Intensity Objects (%) [3, 7]: 0% and 2%
Population Membrane Permeable-Phenotype (%) [3, 7]: 7%
Population Mitochondria Different-Phenotype (%) [3, 7]: 2% and 5%
Population Mitotic Cells (%) [3, 7]: 5% and 15%
Population Normal (%) [3, 7]: 99% and 97%
Population Pyknosed Nuclei (%) [3, 7]: 5% and 6%
Population Tubulin-Different-Phenotype (%) [3, 7]: 3% and 5%
Total Cell Count [3, 7]: 318 and 192
Population Apoptotic (%) [3, 8]: 86% and 78%
Population Fragmented Nuclei (%) [3, 8]: 23% and 22%
Population Healthy Nuclei (%) [3, 8]: 69% and 64%
Population Hoechst High Intensity Objects (%) [3, 8]: 3% and 6%
Population Membrane Permeable-Phenotype (%) [3, 8]: 5% and 7%
Population Mitochondria Different-Phenotype (%) [3, 8]: 2% and 5%
Population Mitotic Cells (%) [3, 8]: 13% and 21%
Population Normal (%) [3, 8]: 96% and 93%
Population Pyknosed Nuclei (%) [3, 8]: 7% and 12%
Population Tubulin-Different-Phenotype (%) [3, 8]: 4% and 6%
Total Cell Count [3, 8]: 408 and 159
Population Apoptotic (%) [3, 9]: 93% and 94%
Population Fragmented Nuclei (%) [3, 9]: 18% and 15%
Population Healthy Nuclei (%) [3, 9]: 75% and 71%
Population Hoechst High Intensity Objects (%) [3, 9]: 1% and 3%
Population Membrane Permeable-Phenotype (%) [3, 9]: 4% and 8%
Population Mitochondria Different-Phenotype (%) [3, 9]: 2% and 1%
Population Mitotic Cells (%) [3, 9]: 6% and 5%
Population Normal (%) [3, 9]: 98% and 96%
Population Pyknosed Nuclei (%) [3, 9]: 6% and 13%
Population Tubulin-Different-Phenotype (%) [3, 9]: 2% and 4%
Total Cell Count [3, 9]: 504 and 280
